Results taken from PubChem BioAssay AID822 (SRMLSC, 2007).
Calls of active or inactive are those of the source.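 The calls were made as follows: active = half-maximal effective dose for blocking growth of human endothelial cells at most 100 µM; inactive = the rest.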

Tests used:
[1] = HUVEC proliferation inhibition, dose response, cell-based, ATP luminescence (AID 822); settings: HUVEC proliferation, viability ATP luminescence;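 also: cells exposed to compound for 72 h before the ATP read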;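 as to viability: 100% = median luminescence of untreated cell-only control wells on each plate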
Summary of the method: (§1)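 Material – HUVEC · Amount – 1250 HUVEC cells seeded per well · Medium – EBM plus 2% FBS · Dosing – dose series 0.039 to 20 µM, DMSO 0.2% · Times – 72 h exposure, 37 °C · Detection – ATP luminescence · Read-out basis – % viability and fitted EC50 · Format – collagen-coated plates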

[2] = test system: HUVEC proliferation, viability ATP luminescence; assay: as above
Summary of the method: as §1

SMILES | viability ([1]; at 20 µM (top of the series)) | EC50 [2] | also measured
O=C(Oc1ccccc1-c1nnco1)c1ccc(Cl)cc1 | 105% (inactive) |  | 
CC1=CC(C)(C)Nc2ccc(OC(=O)CN3C(=O)C4CCCCC4C3=O)cc21 (centres undefined) | 91% (inactive) |  | 
COc1cccc(C(=O)Oc2c(CN3CCOCC3)cc(Cl)c3cccnc23)c1 |  |  | viability ([1]; at 10 µM (top of the series)): 84% (inactive)
CCOc1ccc(-c2nn3c(-c4ccccc4)nnc3s2)cc1 | 83.3% (inactive) |  | 
CN1C(=O)C(O)(CC(=O)c2cccc(-n3cccc3)c2)c2ccccc21 (centres undefined) | 84.7% (inactive) |  | 
Cn1c(SCC(=O)Nc2ccc(N3CCOCC3)cc2)nnc1-c1ccccc1 | 103% (inactive) |  | 
CCC(=O)N1c2ccc(S(=O)(=O)CCC(=O)N3CCn4c3nc3ccccc34)cc2CC1C (centres undefined) | 84.1% (inactive) |  | 
CCOC(=O)c1c(NC(=O)C2COc3ccccc3O2)sc(C(C)=O)c1C (centres undefined) | 112% (inactive) |  | 
Cc1nn(C)c(C)c1NC(=O)CSc1nc(C2CC2)nc2c1cnn2-c1ccccc1 | 101% (inactive) |  | 
Oc1ccc2oc3c(c2c1/C=N/n1cnnc1)CCCC3 | 88.2% (inactive) |  | 
CCOC(=O)c1ccc(NC(=O)c2c(C)[nH]c(C(=O)OCC)c2C)cc1 | 96.7% (inactive) |  | 
Cn1c(=O)c2cc(NCc3ccccc3)nnc2n(C)c1=O | 92.6% (inactive) |  | 
COc1ccc(-c2noc(-c3ccc(Br)o3)n2)cc1OC | 99.7% (inactive) |  | 
COc1ccc2cc3cc(C(=O)NCCc4ccc(OC)c(OC)c4)oc3nc2c1 | 93.3% (inactive) |  | 
CCCN(CCO)Cc1cccc(Br)c1 | 92.7% (inactive) |  | 
CNC(=O)Cn1c(=O)n(C)c2ccccc21 | 91.8% (inactive) |  | 
Cc1cc(C(=O)Nc2nc3ccc(S(C)(=O)=O)cc3s2)c(C)o1 | 82.9% (inactive) |  | 
CSc1nnc2n(-c3ccc(C)cc3)c(=O)c3c4c(sc3n12)COC(C(C)C)C4 (centres undefined) | 81.8% (inactive) |  | 
Cc1ccc(-n2nnnc2SCC(=O)Nc2ccc3c(c2)COC3=O)cc1C | 91.3% (inactive) |  | 
Brc1cccc(-c2nnc3sc(CNC4CCCC4)cn23)c1 | 84% (inactive) |  | 
CCCS(=O)(=O)N1CCC(C(=O)N2CCC3(CC2)OCCO3)CC1 | 99.1% (inactive) |  | 
Cn1nnc(NC(=O)CSc2ccc(Cl)cc2)n1 | 103% (inactive) |  | 
Cc1ccc(NC(=O)C(C)N2C(=O)c3ccccc3C2=O)cc1 (centres undefined) | 90.9% (inactive) |  | 
CCn1nc(C(=O)NC2=NCCS2)c2ccccc2c1=O | 101% (inactive) |  | 
CCOc1ccc(NC(=S)Nc2ccc(C)c([N+](=O)[O-])c2)cc1 | 88.7% (inactive) |  | 

SMILES | viability ([1]; at 20 µM (top of the series)) | EC50 [2] | also measured
C=CCn1c(O)c(C2=c3ccccc3=NC2=O)s/c1=N/c1nccs1 | 85.2% (inactive) |  | 
O=C(Cc1sc(-c2ccccc2Cl)nc1-c1ccccc1)Nc1ccc(F)cc1 | 83.5% (inactive) |  | 
Clc1ccc(Cn2cc(/C=N/n3cnnc3)c3ccccc32)c(Cl)c1 | 87.3% (inactive) |  | 
CCOc1ccc(OCc2ccc(C(=O)NCC3CCCO3)o2)cc1 (centres undefined) | 116% (inactive) |  | 
CC(C)(C)n1cnc2cc(NS(=O)(=O)c3ccccc3)ccc21 | 105% (inactive) |  | 
c1ccc(CSc2nnc(-c3c[nH]c4ccccc34)o2)cc1 | 85.9% (inactive) |  | 
CC1(C)CC(=O)c2cc(C(=O)NCc3ccco3)c(=O)n(-c3ccc(Cl)cc3)c2C1 | 97.2% (inactive) |  | 
CCCC1(CCC)NC(=O)N(CC(=O)Nc2ccccc2OC)C1=O | 113% (inactive) |  | 
CC1(C)CC(NC(=O)c2coc(=O)c(Br)c2)CC(C)(C)N1 | 81% (inactive) |  | 
CCOC(=O)COc1ccc(S(=O)(=O)NCCC2=CCCCC2)cc1 |  | 11.9 µM | 
CC(=O)Oc1ccc(N(C(C)=O)S(=O)(=O)c2cccs2)c2ccccc12 |  | 9 µM | 
Cc1nc(Nc2ccc3c(c2)OCCO3)c2nnn(Cc3ccccc3Cl)c2n1 |  | 7.13 µM | 
Cc1oc(-c2ccc(Cl)cc2)nc1CN1CCC(C(=O)N2CCN(Cc3ccccc3)CC2)CC1 |  | 8.43 µM | 
Cn1cc(/C=N/n2cnc3scc(-c4ccccc4)c3c2=O)c2ccccc21 |  | 4.94 µM | 
CCc1ccc(-c2nc(CN3CCC(C(=O)NCc4ccc(F)cc4)CC3)c(C)o2)cc1 |  | 5.89 µM | 
CCOC(=O)c1c(NC(=O)CCl)sc(C(=O)N(CC)CC)c1C |  | 12.3 µM | 
CN1CCN(CCCN2c3ccccc3Sc3ccc(C(F)(F)F)cc32)CC1 |  | 6.57 µM | 
COCc1cc(CN2CCCC2)c(O)c2ncccc12 |  | > 10 µM (inactive) | 
O=c1[nH]c(=O)n(Cc2ccccc2)c2nc(-c3ccco3)cc(C(F)(F)F)c12 |  | 17 µM | 
c1cc2c3c(cccc3c1)NC1(CCCCCC1)N2 |  | > 10 µM (inactive) | 
COc1ccc(O)c(-c2cc(-c3cccc(Br)c3)n[nH]2)c1 |  | 10.8 µM | 
CCN(CC)CCn1c2ccccc2c2cnc(N)c(C#N)c21 |  | 15.2 µM | 
CCOC(=O)c1c(N)sc2c(OC)c(Br)ccc12 |  | 16.8 µM | 
C=CCN1C(=Nc2cccnc2)SCC1(O)c1ccc(C)cc1 (centres undefined) |  | 11.2 µM | 
